Measurements taken from PMC9720839 (Cell reports, 2022).
“Also recorded” adds a separate entry of the source. {56-FAM} = 6-carboxyfluorescein label (IDT code)

Experiments:
[1] = biological target: hP13 ZnF5-WWE1-WWE2 (wild type) (Homo sapiens, UniProt Q7Z2W4); experiment: Differential scanning fluorimetry; type: binding; conditions: protein 8 μM, DSF
Procedure, shortened: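 His-GB1-tagged human fragment (residues 507–699) expressed in E. coli Rosetta2, TEV-cleaved, purified by Ni2+, gel filtration and Q flow-through. TM from Boltzmann fit; ΔTM = TM with ligand minus without; two repeats.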

[2] = biological target: T1, hP13 ZnF5-WWE1-WWE2 W611A mutant (Homo sapiens, UniProt Q7Z2W4, W611A); experiment: Differential scanning fluorimetry; type: binding; conditions: protein 8 μM, DSF
WWE domain from RNF-146 = conditions: ref Wang et al., 2012; cited from earlier work
hP13 ZnF5-WWE1-WWE2 = hP13 ZnF5-WWE1-WWE2 (Homo sapiens, UniProt Q7Z2W4); experiment: FP RNA binding assay; conditions: FAM-labeled RNA 5 nM, 300 mM KCl
[3] = biological target: mouse PARP13 (mP13) ZnF5-WWE1-WWE2 (residues 476-673) (mouse) (UniProt Q3UPF5); experiment: SEC-MALS
[4] = biological target: T1, hP13 ZnF5-WWE1-WWE2 W611A mutant; experiment: Fluorescence polarization; conditions: direct FP binding, probe 5 nM
Procedure, shortened: (§1)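 QuickChange point mutants of human fragment (residues 507–699), His-GB1 fusion, expressed in Rosetta2 (0.2 mM IPTG, 16°C, 18 h), TEV-cleaved, purified by Ni2+, gel filtration, Q flow-through. Quadratic 1:1 KD fit; ≥3 experiments, mean ± SD.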

[5] = biological target: hP13 ZnF5-WWE1-WWE2 R682A mutant (Homo sapiens, UniProt Q7Z2W4, R682A); experiment: Fluorescence polarization; type: binding; conditions: R682A versus wild-type hP13 ZnF5-WWE1-WWE2
Procedure, shortened: as §1

[6] = biological target: hP13 ZnF5-WWE1-WWE2 R577A mutant (Homo sapiens, UniProt Q7Z2W4, R577A); experiment: Fluorescence polarization; type: binding; conditions: R577A versus wild-type hP13 ZnF5-WWE1-WWE2
Procedure, shortened: as §1

WWE domain of RNF-146 = experiment: Fluorescence polarization; conditions: direct FP binding, probe 5 nM

Sequence of hP13 ZnF5-WWE1-WWE2 (wild type) (Q7Z2W4 507-699): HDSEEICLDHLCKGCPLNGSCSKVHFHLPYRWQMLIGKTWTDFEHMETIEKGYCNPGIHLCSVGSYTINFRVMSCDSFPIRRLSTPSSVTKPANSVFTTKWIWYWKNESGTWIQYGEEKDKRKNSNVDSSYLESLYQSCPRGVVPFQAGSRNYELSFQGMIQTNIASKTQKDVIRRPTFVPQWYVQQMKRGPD
T1 sequence (Q7Z2W4 507-699 W611A): as the sequence (Q7Z2W4 507-699) above, with W105A counted along it
Sequence of hP13 ZnF5-WWE1-WWE2 (Q7Z2W4 507-699): as the sequence (Q7Z2W4 507-699) above
Sequence of hP13 ZnF5-WWE1-WWE2 R682A mutant (Q7Z2W4 507-699 R682A): as the sequence (Q7Z2W4 507-699) above, with R176A counted along it
Sequence of hP13 ZnF5-WWE1-WWE2 R577A mutant (Q7Z2W4 507-699 R577A): as the sequence (Q7Z2W4 507-699) above, with R71A counted along it

Row | Molecule | change in thermal stability in presence of ligand (in words) [1] | change in thermal stability in presence of ligand (in words) [2] | binding (in words) (WWE domain from RNF-146) | other results
1 | Nc1ncnc2c1ncn2[C@@H]1O[C@H](COP(=O)(O)OP(=O)(O)OC[C@H]2OC(O)[C@H](O)[C@@H]2O)[C@@H](O)[C@H]1O (some centres unmarked) [ADPr, ADP-ribose] | increase in the thermal stability; also recorded: increased hP13 ZnF5-WWE1-WWE2 thermal stability | did not show an increase in thermal stability | do not bind | –
2 | Nc1ncnc2c1ncn2[C@@H]1O[C@H](COP(=O)(O)OP(=O)(O)OP(=O)(O)O)[C@@H](O)[C@H]1O [ATP] | increase in the thermal stability | did not show an increase in thermal stability | – | –
3 | Nc1ncnc2c1ncn2[C@@H]1O[C@H](COP(=O)(O)O)[C@@H](O)[C@H]1O[C@@H]1O[C@H](COP(=O)(O)O)[C@@H](O)[C@H]1O [iso-ADPr] | increase in thermal stability in the presence of iso-ADPr, but to a lesser extent than seen with ADPr | – | capable of binding | –
4 | /56-FAM/rArArArCrArArArArArArArGrArCrGrArArArArA (AAACAAAAAAAGACGAAAAA; RNA, 5' {56-FAM}, backbone not given here) [RNA-FAM] | – | – | – | RNA binding (in words) (hP13 ZnF5-WWE1-WWE2): unable to bind
5 | mouse PARP13 (mP13) ZnF5-WWE1-WWE2 (residues 476-673) (from UniProt Q3UPF5 476-673) (domain or fragment) | – | – | – | percent of the scattering mass in the dimer peak [3]: 4%; stoichiometry N [3]: 2
6 | γ-(6-Aminohexyl)-ATP-6-FAM [ATP-FAM] | – | – | – | binding to probe (in words) [4]: no evidence of binding; also recorded: no indication of binding; binding affinity, fold weaker than wild type [5]: 1.2 fold; binding affinity, fold weaker than wild type [6]: 1.1 fold; binding to probe (in words) (WWE domain of RNF-146): no evidence of binding; also recorded: no indication of binding
